Data published in ChEMBL document CHEMBL3877293, “Synthesis and Antineoplastic Evaluation of Novel Unsymmetrical 1,3,4-Oxadiazoles” (J Med Chem, 2016).
pIC50: −log10 of the molar value. Activity calls are given as the source filed them. No cut-off for these calls is given here.

What was measured:
MCF7 [1] = experiment: Antiproliferative activity against human MCF7 cells at 2 uM after 72 hrs by XTT assay; assay type: functional, cell-based
[2] = Antiproliferative activity against human T98G cells after 72 hrs by XTT assay; assay type: functional, cell-based
Method in brief: (§1)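 Cells plated at 1500–2000 per well by doubling time, treated after 24 h with a concentration series in six triplicate wells, and incubated 72 h without a medium change. XTT reagent was then added for 4 h at 37 °C and absorbance read at 490 nm. IC50 is the concentration halving absorbance versus untreated cells. Experiments run in triplicate.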

MCF7 [3] = experiment: Selectivity ratio of IC50 for human MCF7 cells to IC50 for human RD cells; assay type: functional
Method in brief: (§2)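 XTT viability: 1500–2000 cells/well plated by doubling time; compounds added after 24 h, then 72 h further culture without medium change. XTT reagent 4 h at 37 °C, absorbance read at 490 nm. IC50 is the concentration halving absorbance versus untreated cells; triplicate experiments. Ratio is MCF7 IC50 divided by IC50 in the named line.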

MCF7 [4] = experiment: Selectivity ratio of IC50 for human MCF7 cells to IC50 for human T98G cells; assay type: functional; method in brief: as §2
[5] = Antiproliferative activity against human MCF7 cells at 0.5 uM after 72 hrs in presence of 5 uM BCRP inhibitor harmine by XTT assay relative to control; assay type: functional
Method in brief: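 Mcf7 cells treated after 24 h for 72 h at 37 °C, 5% CO2 with test compound at 0.5 μM alone or combined with harmine (1, 3, 5 μM) or reversan (5, 15, 25 μM). XTT was added for 4 h at 37 °C, absorbance read at 490 nm, and viability compared with control.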

[6] = Cell cycle arrest in human HeLa cells assessed as G1 phase accumulation at 1 uM after 8 hrs by propidium iodide staining based flow cytometry (reference value: 62.7%); assay type: functional
[7] = Cell cycle arrest in human MCF7 cells assessed as G1 phase accumulation at 1 uM after 24 hrs by propidium iodide staining based flow cytometry (reference value: 54.1 +/- 1.52%); assay type: functional
[8] = Cell cycle arrest in human MCF7 cells assessed as S phase accumulation at 1 uM after 24 hrs by propidium iodide staining based flow cytometry (reference value: 21.7 +/- 1.42%); assay type: functional
[9] = Cell cycle arrest in human MCF7 cells assessed as G2/M phase accumulation at 1 uM after 144 hrs by propidium iodide staining based flow cytometry (reference value: 16.3%); assay type: functional
[10] = Cell cycle arrest in human NCI-H1299 cells assessed as S phase accumulation at 1 uM after 48 hrs by propidium iodide staining based flow cytometry (reference value: 7.2%); assay type: functional
[11] = Cell cycle arrest in human RD cells assessed as G1 phase accumulation at 1 uM after 24 hrs by propidium iodide staining based flow cytometry (reference value: 56.7 +/- 1.48%); assay type: functional
[12] = Cell cycle arrest in human RD cells assessed as G2/M phase accumulation at 1 uM after 24 hrs by propidium iodide staining based flow cytometry (reference value: 28.9 +/- 1.93%); assay type: functional
[13] = Cell cycle arrest in human T98G cells assessed as S phase accumulation at 1 uM after 24 hrs by propidium iodide staining based flow cytometry (reference value: 5.1 +/- 0.82%); assay type: functional
[14] = Cell cycle arrest in human T98G cells assessed as G2/M phase accumulation at 1 uM after 24 hrs by propidium iodide staining based flow cytometry (reference value: 8.8 +/- 0.93%); assay type: functional
[15] = Cell cycle arrest in human SH-SY5Y cells assessed as G1 phase accumulation at 1 uM after 24 hrs by propidium iodide staining based flow cytometry (reference value: 59.6 +/- 1.94%); assay type: functional
[16] = Cell cycle arrest in human SK-N-AS cells assessed as G1 phase accumulation at 1 uM after 24 hrs by propidium iodide staining based flow cytometry (reference value: 51.5 +/- 1.39%); assay type: functional
[17] = Cell cycle arrest in human SK-N-AS cells assessed as S phase accumulation at 1 uM after 24 hrs by propidium iodide staining based flow cytometry (reference value: 21.3 +/- 1.14%); assay type: functional
[18] = Cell cycle arrest in human SK-N-AS cells assessed as G2/M phase accumulation at 1 uM after 24 hrs by propidium iodide staining based flow cytometry (reference value: 25.2 +/- 1.32%); assay type: functional
[19] = Cell cycle arrest in human PC3 cells assessed as S phase accumulation at 1 uM after 24 hrs by propidium iodide staining based flow cytometry (reference value: 6.2 +/- 0.94%); assay type: functional; details: PC-3
[20] = Cell cycle arrest in human NB-1 cells assessed as G1 phase accumulation at 1 uM after 48 hrs by propidium iodide staining based flow cytometry (reference value: 85.9%); details: nb1, 48 h
[21] = Cell cycle arrest in human NB-1 cells assessed as G2/M phase accumulation at 1 uM after 72 hrs by propidium iodide staining based flow cytometry (reference value: 15.8%); details: nb1, 72 h
[22] = Cell cycle arrest in human NB1 hTERT cells assessed as S phase accumulation at 1 uM after 24 hrs by propidium iodide staining based flow cytometry (reference value: 11.8%); assay type: functional
[23] = Cell cycle arrest in human NB1 hTERT cells assessed as G2/M phase accumulation at 1 uM after 24 hrs by propidium iodide staining based flow cytometry (reference value: 35.7%); assay type: functional
[24] = Cell cycle arrest in human NB1 hTERT cells assessed as S phase accumulation at 1 uM after 48 hrs by propidium iodide staining based flow cytometry (reference value: 10.3%); assay type: functional
SH-SY5Y = experiment: Disruption of beta-tubulin network in human SH-SY5Y cells assessed as shorter microtubule bundles around nuclei at 1 uM after 24 hrs by DAPI staining based immunofluorescence microscopic analysis; assay type: cell-based
Method in brief: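 Cells seeded on glass coverslips (1 x 10^5/well), treated 24 h, fixed in 4% paraformaldehyde 15 min, permeabilized with 0.5% Triton X-100, blocked in 5% BSA/PBS, stained overnight at 4 °C with anti-β-tubulin (1:200) then fluorescent secondary antibody; nuclei counterstained with DAPI; microtubule organization and nuclear morphology examined by fluorescence microscopy.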

HeLa [25] = experiment: Induction of apoptosis in human HeLa cells assessed as early apoptotic cells at 5 uM after 48 hrs by Annexin-V FITC/propidium iodide staining based flow cytometry (reference value: 1.6%); assay type: functional
HeLa [26] = experiment: Induction of apoptosis in human HeLa cells assessed as necrotic cells at 5 uM after 48 hrs by Annexin-V FITC/propidium iodide staining based flow cytometry (reference value: 2.3%); assay type: functional
A549 [27] = experiment: Induction of apoptosis in human A549 cells assessed as late apoptotic cells at 5 uM after 72 hrs by Annexin-V FITC/propidium iodide staining based flow cytometry (reference value: 5.2%); assay type: functional
A549 [28] = experiment: Induction of apoptosis in human A549 cells assessed as necrotic cells at 5 uM after 72 hrs by Annexin-V FITC/propidium iodide staining based flow cytometry (reference value: 1.6%); assay type: functional
[29] = Induction of apoptosis in human NB1 hTERT cells assessed as live cells at 5 uM after 72 hrs by Annexin-V FITC/propidium iodide staining based flow cytometry (reference value: 93.2%); assay type: functional
[30] = Antiproliferative activity against human NB1 hTERT cells after 72 hrs by XTT assay; assay type: functional, cell-based; method in brief: as §1

Q: With `Cc1[nH]c2c(c1-c1nnc(-c3ccccc3)o1)Cc1ccccc1-2` as the compound, how does the Activity (MCF7 [1]) read?
A: The Activity was “Active”.

Q: What about the pIC50 [2] of the same compound?
A: Its pIC50 is 7.22.

Q: What about the “Ratio IC50” value (MCF7 [3]) of the same compound?
A: The value was 28 - 34.

Q: And the “Ratio IC50” value (MCF7 [4])?
A: Its value is 28 - 34.

Q: And the Activity [5]?
A: The Activity was 40%.

Q: And the Activity [6]?
A: The Activity was 32.5%.

Q: And the Activity [7]?
A: The Activity was 15.7 to 30.1%.

Q: What about the Activity [8] of the same compound?
A: Its Activity is 6.3 to 10.4%.

Q: What about the Activity [9] of the same compound?
A: Its Activity is 79.9%.

Q: And the Activity [10]?
A: Its Activity is 9.7%.

Q: What about the Activity [11] of the same compound?
A: Its Activity is 36.9%.

Q: And the Activity [12]?
A: The Activity was 46.4%.

Q: What about the Activity [13] of the same compound?
A: The Activity was 6.2%.

Q: What about the Activity [14] of the same compound?
A: The Activity was 65.9%.

Q: And the Activity [15]?
A: Its Activity is 24.8%.

Q: And the Activity [16]?
A: Its Activity is 10.8%.

Q: And the Activity [17]?
A: The Activity was 9.9%.

Q: What about the Activity [18] of the same compound?
A: The Activity was 73%.

Q: What about the Activity [19] of the same compound?
A: Its Activity is 4.7%.

Q: What about the Activity [20] of the same compound?
A: The Activity was 82.6%.

Q: What about the Activity [21] of the same compound?
A: The Activity was 18.1%.

Q: And the Activity [22]?
A: Its Activity is 12.3%.

Q: What about the Activity [23] of the same compound?
A: Its Activity is 28.9%.

Q: What about the Activity [24] of the same compound?
A: Its Activity is 10.9%.

Q: And the Activity (SH-SY5Y)?
A: The Activity was “Active”.

Q: What about the Activity (HeLa [25]) of the same compound?
A: The Activity was 4.6%.

Q: What about the Activity (HeLa [26]) of the same compound?
A: The Activity was 4.3%.

Q: What about the Activity (A549 [27]) of the same compound?
A: Its Activity is 41.7%.

Q: And the Activity (A549 [28])?
A: The Activity was 4.6%.

Q: What about the Activity [29] of the same compound?
A: The Activity was 81%.

Q: What about the pIC50 [30] of the same compound?
A: Its pIC50 is 6.89.
